{
  "source": "ChEMBL document CHEMBL2157930",
  "about": "“Synthesis and structure-activity relationship of berberine analogues in LDLR up-regulation and AMPK activation” (2012)",
  "key": {"[1]": {"tested_on": "HepG2", "experiment": "Increase in AMPKalpha phosphorylation in human HepG2 cells at 10 uM after 4 hrs by Western blot analysis relative to untreated control", "format": "cell-based", "outline": "(§1)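 HepG2 cells in MEM with 10% FBS and antibiotics, 37 °C, 5% CO2, plated the day before to about 70% confluence. Treated with vehicle or compound at 10 uM for 4 h. Whole-cell lysates were run on SDS-PAGE and Western blotted for Thr172-phospho-AMPKa and total AMPKa. Bands were scanned and p-AMPKa was expressed as a percentage of total AMPKa. Mean ± SEM of 3 experiments.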"}, "[2]": {"tested_on": "HepG2", "experiment": "Up regulation of LDLR expression in human HepG2 cells at 10 uM after 12 hrs by RT-PCR relative to untreated control", "format": "functional", "outline": "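HepG2 cells (MEM, 10% FBS, about 70% confluent) treated at 10 uM for 12 h. LDLR mRNA measured by real-time RT-PCR, reverse transcription 42 °C for 15 min. Normalized to β-actin by the comparative threshold cycle method and expressed as fold of untreated control (set to 1). Mean ± SEM of 3 separate experiments.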"}, "[3]": {"tested_on": "HepG2", "experiment": "Increase in total AMPKalpha level in human HepG2 cells at 10 uM after 4 hrs by Western blot analysis relative to untreated control", "format": "functional, cell-based", "outline": "as §1"}, "[4]": {"tested_on": "HepG2", "experiment": "Induction of AMPKalpha phosphorylation in human HepG2 cells after 4 hrs by Western blot analysis relative to untreated control", "format": "cell-based", "outline": "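HepG2 cultured as above, about 70% confluent, then exposed to a range of concentrations for 4 h. Western blot for Thr172-phospho-AMPKa and total AMPKa, densitometry, p-AMPKa as a percentage of total, relative to untreated cells. Mean ± SEM of 3 experiments.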"}, "[5]": {"tested_on": "HepG2", "experiment": "Induction of AMPKalpha phosphorylation in human HepG2 cells at 10 uM by Western blot analysis relative to untreated control", "format": "cell-based", "conditions": "TDE = time-dependent effect", "outline": "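Time course in HepG2: cells given 10 uM for different time intervals. Western blot for Thr172-phospho-AMPKa and total AMPKa, bands quantified, p-AMPKa as a percentage of total, compared with untreated cells. Mean ± SEM of 3 repeats.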"}, "[6]": {"tested_on": "HepG2", "experiment": "Increase in AMPKalpha phosphorylation in human HepG2 cells at 10 uM after 4 hrs by Western blot analysis relative to untreated control relative to total AMPKalpha level", "format": "cell-based", "outline": "as §1"}, "[7]": {"tested_on": "L6", "experiment": "Induction of AMPKalpha phosphorylation in rat L6 cells", "format": "cell-based"}},
  "note": "The source made the active and inactive calls.",
  "data": [
    {"compound": "COc1ccc2cc3n(cc-2c1=O)CCc1cc2c(cc1-3)OCO2", "values": [
      {"measurement": "Activity", "setting": "[1]", "value": "Active"}
    ]},
    {"compound": "COc1cc2c(c(OC)c1OC)-c1cc3ccc(OC)c(OC)c3c[n+]1CC2.[Cl-]", "values": [
      {"measurement": "fold change (FC)", "setting": "[2]", "value": 0.88}
    ]},
    {"compound": "COc1ccc2cc3[n+](cc2c1O)CCc1cc2c(cc1-3)OCO2", "values": [
      {"measurement": "Activity", "setting": "[1]", "value": "Active"}
    ]},
    {"compound": "CCOc1cc2cc3[n+](cc2cc1OC)CCc1cc2c(cc1-3)OCO2.[Cl-]", "values": [
      {"measurement": "fold change (FC)", "setting": "[2]", "value": 0.91}
    ]},
    {"compound": "COc1cc2cc3[n+](cc2cc1OC)CCc1c-3ccc(OC)c1OC.[Cl-]", "values": [
      {"measurement": "fold change (FC)", "setting": "[2]", "value": 0.92}
    ]},
    {"compound": "[Cl-].c1c2c(cc3c1OCO3)-c1cc3cc4c(cc3c[n+]1CC2)OCCO4", "values": [
      {"measurement": "fold change (FC)", "setting": "[2]", "value": 0.96}
    ]},
    {"compound": "COc1ccc2cc3[n+](cc2c1F)CCc1cc2c(cc1-3)OCO2.[Cl-]", "values": [
      {"measurement": "fold change (FC)", "setting": "[2]", "value": 1}
    ]},
    {"compound": "COc1ccc2cc3[n+](cc2c1Cl)CCc1cc2c(cc1-3)OCO2.[Cl-]", "values": [
      {"measurement": "fold change (FC)", "setting": "[2]", "value": 1.12}
    ]},
    {"compound": "CCOc1cc2c(cc1OC)CC[n+]1cc3c(OC)c(OC)ccc3cc1-2.[Cl-]", "values": [
      {"measurement": "fold change (FC)", "setting": "[2]", "value": 1}
    ]},
    {"compound": "COc1cc2cc3[n+](cc2cc1OC)CCc1cc2c(cc1-3)OCO2.[Cl-]", "note": "[PSEUDOBERBERINE]", "values": [
      {"measurement": "Activity", "setting": "[3]", "value": "Active"},
      {"measurement": "Activity", "setting": "[4]", "value": "Dose-dependent effect"},
      {"measurement": "Activity", "setting": "[5]", "value": "tde"},
      {"measurement": "fold change (FC)", "setting": "[6]", "value": 2.6},
      {"measurement": "fold change (FC)", "setting": "[2]", "value": 3.23},
      {"measurement": "Activity", "setting": "[1]", "value": "Active"},
      {"measurement": "Activity", "setting": "[7]", "value": "Active"}
    ]},
    {"compound": "COc1cc(Br)c2cc3[n+](cc2c1O)CCc1cc2c(cc1-3)OCO2.[Cl-]", "values": [
      {"measurement": "fold change (FC)", "setting": "[2]", "value": 0.94}
    ]},
    {"compound": "COc1cc2cc3[n+](cc2c(Cl)c1OC)CCc1cc2c(cc1-3)OCO2.[Cl-]", "values": [
      {"measurement": "fold change (FC)", "setting": "[2]", "value": 0.92}
    ]},
    {"compound": "CCOc1cc2c(cc1OC)-c1cc3ccc(OC)c(OC)c3c[n+]1CC2.[Cl-]", "values": [
      {"measurement": "fold change (FC)", "setting": "[2]", "value": 1.02}
    ]},
    {"compound": "COc1ccc2cc3[n+](cc2c1OC)CCc1cc2c(cc1-3)OCO2.[Cl-]", "note": "[BERBERINE CHLORIDE]", "values": [
      {"measurement": "Activity", "setting": "[3]", "value": "Active"},
      {"measurement": "fold change (FC)", "setting": "[6]", "value": "< 3.2"},
      {"measurement": "fold change (FC)", "setting": "[2]", "value": 2.35},
      {"measurement": "Activity", "setting": "[1]", "value": "Active"}
    ]},
    {"compound": "COc1ccc2c(c1OC)CC[n+]1cc3c(OC)c(OC)ccc3cc1-2.[Cl-]", "values": [
      {"measurement": "fold change (FC)", "setting": "[2]", "value": 0.89}
    ]},
    {"compound": "CCOc1cc2c(cc1OC)CC[n+]1cc3cc(OC)c(OC)cc3cc1-2.[Cl-]", "values": [
      {"measurement": "fold change (FC)", "setting": "[2]", "value": 0.96}
    ]},
    {"compound": "CCOc1cc2c(cc1OC)-c1cc3cc(OC)c(OC)cc3c[n+]1CC2.[Cl-]", "values": [
      {"measurement": "fold change (FC)", "setting": "[2]", "value": 1.04}
    ]},
    {"compound": "COc1cc2c(cc1O)-c1cc3ccc(OC)c(OC)c3c[n+]1CC2.[Cl-]", "note": "[COLUMBAMINE CHLORIDE]", "values": [
      {"measurement": "fold change (FC)", "setting": "[2]", "value": 1.15}
    ]}
  ]
}
